CHO parental Ca: counter-screen: ATP calcium response change in parental CHO cells | hit rate 0.63% among 330,000 | parental CHO-K1, ATP-induced calcium, Fluo-8 fluorescence | inhibition, % at 5.6 µM;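 active means inhibition above that plate's mean sample inhibition plus 3 SD, cut at about 26% in these data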;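 further: 0% = ATP-challenged DMSO wells and 100% = DMSO wells without ATP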
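Measured by: calcium-sensitive Fluo-8 fluorescence / Test system: CHO parental line / Controls: ATP-challenged DMSO wells low, unchallenged DMSO wells high / Measure: % inhibition / Compound: single nominal dose of 5.6 µM per compound / Replicates: single well per compound, no replicates / Reagent: ATP as calcium-mobilizing challenge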
OX1R antag-1: blocks the human orexin 1 receptor; OX1R-expressing cells, FRET antagonist read-out; inhibition, % at 6.6 µM; hit rate 1.8% among 330,000; in the data active means inhibition mostly above about 38%, no sharp cut-off; inactive means mostly below about 40%;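 further: 0% = agonist challenge alone and 100% = reference antagonist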
GalR3 antag: antagonists of human GalR3 | O60755 | HEK293 GalR3-CNG cAMP membrane potential fluorescence; galR3 body fused to GalR1 C-terminus | inhibition, % at 3 µM | hit rate 0.44% among 360,000;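 active means inhibition above the screen-wide average plus 3 SD, cut at about 13% in these data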;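 further: forskolin and galanin both at EC90 stimulate the cells; cAMP rise reported by CNG channel membrane potential dye signal; 0% = forskolin plus galanin with DMSO and 100% = forskolin alone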
TAAR1 antag: antagonists of human TAAR1. inhibition, % at 3 µM. CHO RD-HGA16 TAAR1, Fluo-8 calcium fluorescence, antagonist. Q96RJ0. hit rate 1.5% among 360,000;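 active means inhibition above a per-plate cutoff, the mean inhibition of test compounds on that plate plus 3 SD, cut at about 49% in these data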;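 further: 0% = DMSO plus EC80 beta-PEA response and 100% = DMSO alone without agonist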
Target sequence (Q96RJ0 whole entry, looked up): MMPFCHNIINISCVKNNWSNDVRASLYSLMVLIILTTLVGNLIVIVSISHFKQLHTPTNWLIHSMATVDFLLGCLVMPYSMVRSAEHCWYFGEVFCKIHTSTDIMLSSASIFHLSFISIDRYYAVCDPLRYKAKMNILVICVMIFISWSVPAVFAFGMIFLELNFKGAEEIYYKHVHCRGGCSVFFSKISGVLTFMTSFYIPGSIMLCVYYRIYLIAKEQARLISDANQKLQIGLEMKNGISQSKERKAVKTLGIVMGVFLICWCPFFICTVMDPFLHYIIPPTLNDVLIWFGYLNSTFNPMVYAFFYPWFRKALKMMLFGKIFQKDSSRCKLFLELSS
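Test system: CHO RD-HGA16 cells bearing hTAAR1 | Reagent: β-PEA, EC80 | Compound dosing: 3 µM, single point | Schedule: Dye loading 75 min at 37 °C, then 30 min room temperature | Signal: Calcium fluorescence with Fluo-8 | Evaluation: Percent inhibition of PEA-evoked calcium signal, max/basal emission ratio | Control set: DMSO-only wells and EC80 β-PEA-stimulated wells | Repeats: Singlicate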
TAAR1 agonist: human TAAR1 agonism. Q96RJ0. CHO RD-HGA16 TAAR1, Fluo-8 calcium fluorescence; vehicle wells 0%, saturating PEA agonist 100%. activation, % at 3 µM. hit rate 0.99% among 360,000. AID 624467;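 active means activation above the mean activation of all test compounds in the run plus 3 SD, cut at about 38% in these data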
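Test system: RD-HGA16 (CHO) cells co-expressing Gα16 and hTAAR1 / Benchmarks: DMSO vehicle as 0%, PEA at EC100 as 100% / Repeats: no replicates (n 1) / Measure: % activation from peak over basal fluorescence ratio, DMSO-to-PEA scaled / Timing: 17-24 h plating, Fluo-8 75 min 37 °C, 30 min RT / Technique: kinetic Fluo-8 calcium fluorescence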
OX1R antag-2: antagonists of human orexin 1 receptor. hit rate 0.43% among 330,000. inhibition, % at 5 µM. O43613. CHO/OX1R cells, Fluo-8 calcium fluorescence, orexin A;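 active means inhibition above its plate's threshold, mean inhibition of all tested compounds on the plate plus 3 SD, cut at about 37% in these data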;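 further: 0% = orexin A challenge wells and 100% = SB-334867-A antagonist wells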
* marks the source's active call; other numbers are inactive results; x = no result given. Sampled rows, rich in hits. Any-hit rate of the full collection: about 4.3%.

SMILES	CHO parental Ca	OX1R antag-1	GalR3 antag	TAAR1 antag	TAAR1 agonist	OX1R antag-2
O=C(OCC(=O)N1CCCCC1)c1ccc2c(c1)C(=O)N(Cc1ccco1)C2=O	-16.2	32.6*	-4.1	-7.7	2.0	-6.8
C(=C\c1ccccc1)/CN1CCN(C(c2cccs2)c2nnnn2-c2ccc3c(c2)OCCO3)CC1 (stereo not drawn)	x	x	-9.8	-19.3	6.0	x
C[C@H](O)[C@@H]1C(=O)N2CCc3c([nH]c4c(-c5ccc6c(c5)OCO6)cccc34)[C@@H]2C[C@@H]1N(C)C(=O)Nc1ccccc1	x	x	-7.5	24.5	4.2	x
Cc1ccc(NC(=O)CCS(=O)(=O)c2ccc3c(c2)NC(=O)C(C)S3)nc1 (stereo not drawn)	-6.1	-2.5	-6.6	-9.3	1.6	-11.4
O=C(NC1(C(=O)NC2CCCCC2)CCCCC1)c1ccccn1	-10.4	12.5	-2.1	-21.2	10.7	-16.7
O=C(N/N=C/c1ccc(COc2ccc(Br)cc2)o1)c1ccc2c(c1)OCO2	x	x	-0.9	-11.4	-1.1	x
O=[N+]([O-])c1ccc(N2CCN(Cc3ccccc3)CC2)c2c1no[n+]2[O-]	x	x	-2.5	62.9*	13.5	x
CCOC(=O)C1=C(COC(=O)/C=C/c2cccc(F)c2)NC(=O)NC1C (stereo not drawn)	-17.5	8.2	-5.6	52.2*	17.5	8.7
Cc1ccc2c(c1)COc1c3ccc(C(=O)NCCO)cc3nn1-2	1.0	61.0*	-4.6	-7.2	5.2	-13.4
Cc1nc(S/C(=C/c2ccc(-c3cc(Cl)ccc3C)o2)C(=O)O)n[nH]1	-3.1	2.1	-4.3	-1.3	-3.3	-15.3
COc1ccc2c(c1)NC(c1ccc(N(C)C)cc1)c1cccn1-2 (stereo not drawn)	-10.0	67.2*	-0.7	0.6	-2.6	6.0
CCN(C(=O)COc1cc(=O)n(CC)c2ccccc12)c1cccc(Cl)c1	-12.2	47.3*	-2.5	2.8	12.0	-31.0
C=CCC[C@H](Cc1ccc(F)cc1)C(=O)OC[C@H](Cc1c[nH]c2ccccc12)NC(=O)[C@@H](CC=C)CC(=O)N[C@H](CO)Cc1ccccc1	6.6	10.2	-2.5	56.7*	13.8	53.1
COc1ccc(CNc2ccc3cn[nH]c3c2)c(OC)c1OC	-6.8	36.9*	-6.2	20.0	11.7	6.5
Cc1ccccc1CN1C(=O)CSCC1(C)C(=O)Nc1ccc2c(c1)OCCO2 (stereo not drawn)	x	x	-6.1	1.5	0.1	x
COc1ccc(C=NN=C2c3ccccc3-c3ccccc32)cc1OC	x	x	6.7	-1.4	0.3	x
COc1ccc(-c2c(=O)n(OC)c3ccccc3[n+]2[O-])cc1OC	-6.7	44.3*	-5.7	0.0	1.3	-16.7
COc1ccc(CNc2cc(NCCCO)c([N+](=O)[O-])c3nonc23)cc1	-10.7	37.9	-6.6	1.3	0.0	-12.1
O=C(Nc1ccc2ccccc2c1)c1cccc([N+](=O)[O-])c1	-5.4	4.0	-4.9	19.1	-1.6	-28.4
COc1ccc2[nH]c(C(=O)O)c(CCNC(C)=O)c2c1	-7.0	10.5	-3.0	-13.3	1.5	-19.9
Cc1c(C(=O)N/N=C/c2cccnc2)sc(=S)n1C	-1.7	59.5	-13.0	21.6	-0.8	15.9
CCCCOC(=O)c1[nH]c2c(c1C)C(=O)CC(c1cc(OC)c(OC)c(OC)c1)C2 (stereo not drawn)	61.7*	35.9	0.2	45.8	2.8	7.8
COc1ccc2nc3ccccc3nc2c1NC(=O)c1ccccc1Cl	-26.7	51.2*	-2.8	20.1	5.9	-42.8
CCc1ccc(S(=O)(=O)/N=C2/C=C(Sc3ncn[nH]3)C(=O)c3ccccc32)cc1	-12.2	67.5*	x	x	x	-13.5
O=C(NC(=S)Nc1ccccc1OC(F)F)c1ccc2c(c1)OCO2	-7.9	9.2	-3.2	26.0	12.0	4.0
SMILES	CHO parental Ca	OX1R antag-1	GalR3 antag	TAAR1 antag	TAAR1 agonist	OX1R antag-2
CN1CCN(S(=O)(=O)c2ccc(NC(=O)c3ccc([N+](=O)[O-])cc3)cc2)CC1	-17.3	44.4*	-3.4	-14.4	0.6	-17.9
COc1ccc2nc(C)cc(SCC(=O)NNC(=O)COc3ccc(C)cc3)c2c1	7.4	32.8	-6.9	-4.5	4.6	6.1
O=C(CSc1cccs1)Nc1ccc2ccccc2c1	-19.1	40.6*	-5.6	13.1	4.2	5.9
COc1ccc(C(=O)NCCCNC(=O)c2cc3ccccc3[nH]2)cc1OC	-21.8	70.0*	-7.6	-10.5	2.9	-4.7
COc1ccc(NS(=O)(=O)c2ccc(C(=O)N(C)Cc3ccc(C)o3)cc2)cc1	-0.5	3.4	-5.6	26.7	49.4*	10.7
O=C(O)CN1C(=O)c2ccc(Oc3ccc([N+](=O)[O-])cc3)cc2C1=O	-1.2	52.6*	-8.2	2.3	5.1	11.4

Compound activity from PubChem BioAssay.
